These results are taken from ChEMBL document CHEMBL5579857, “Fragment-Based Discovery of Novel MUS81 Inhibitors” (ACS Med Chem Lett, 2024).

SMILES strings stand for the structures. Where only a bound is given, the exact number is not on record here.

A short description of series [1]: Binding affinity to human Avi-tagged MUS81 (246 to 551 residues)/2x8His-tagged EME1 (246 to 570 residues) extracted from Escherichia coli BL21 Gold (DE3) by SPR analysis. The essentials: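 Fragments flagged as hits in a DSF screen were taken into SPR against MUS81-EME1 to confirm binding and obtain Kd. Kd is reported as the geometric mean with geometric standard deviation of at least three determinations.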

The nature of series [2]: Inhibition of human Avi-tagged MUS81 (246 to 551 residues)/2x8His-tagged EME1 (246 to 570 residues) extracted from Escherichia coli BL21 Gold (DE3) using branched DNA as substrate preincubated for 15 mins followed by substrate addition and measured after 90 mins by FRET assay. In short, it runs like this: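 IC50 is reported as the geometric mean ± SEM of at least three independent determinations.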

The nature of series [3]: Lipophilicity, logD of the compound in octanol/water at pH 7.4 by shake flask method. In kind it is physicochemical.
Series [4] can be described thus: Kinetic aqueous solubility of the compound at pH 7.4. In kind it is physicochemical. To be noted: buffer.
Series [5] can be described thus: Metabolic stability in human liver microsomes assessed as intrinsic clearance. The series is classed as ADME, Microsome. Background: Microsomes from liver hold many membrane-bound enzymes, among them those of drug oxidation.
Series [6] can be described thus: Metabolic stability in rat hepatocytes assessed as intrinsic clearance measured per million cells. The series is classed as ADME, cell-based, Hepatocyte. Conditions: read-out: CLH.
A short description of series [7]: Efflux ratio of apparent permeability in human Caco-2 cells. In kind it is ADME, cell-based.
In series [8] the target is Voltage-gated inwardly rectifying potassium channel KCNH2 (Homo sapiens, UniProt Q12809). Briefly: Inhibition of hERG. In kind it is toxicity. (In general: hERG is a cardiac potassium channel; its block is linked to QT prolongation.)
Sequence of Voltage-gated inwardly rectifying potassium channel KCNH2 (Q12809 whole entry): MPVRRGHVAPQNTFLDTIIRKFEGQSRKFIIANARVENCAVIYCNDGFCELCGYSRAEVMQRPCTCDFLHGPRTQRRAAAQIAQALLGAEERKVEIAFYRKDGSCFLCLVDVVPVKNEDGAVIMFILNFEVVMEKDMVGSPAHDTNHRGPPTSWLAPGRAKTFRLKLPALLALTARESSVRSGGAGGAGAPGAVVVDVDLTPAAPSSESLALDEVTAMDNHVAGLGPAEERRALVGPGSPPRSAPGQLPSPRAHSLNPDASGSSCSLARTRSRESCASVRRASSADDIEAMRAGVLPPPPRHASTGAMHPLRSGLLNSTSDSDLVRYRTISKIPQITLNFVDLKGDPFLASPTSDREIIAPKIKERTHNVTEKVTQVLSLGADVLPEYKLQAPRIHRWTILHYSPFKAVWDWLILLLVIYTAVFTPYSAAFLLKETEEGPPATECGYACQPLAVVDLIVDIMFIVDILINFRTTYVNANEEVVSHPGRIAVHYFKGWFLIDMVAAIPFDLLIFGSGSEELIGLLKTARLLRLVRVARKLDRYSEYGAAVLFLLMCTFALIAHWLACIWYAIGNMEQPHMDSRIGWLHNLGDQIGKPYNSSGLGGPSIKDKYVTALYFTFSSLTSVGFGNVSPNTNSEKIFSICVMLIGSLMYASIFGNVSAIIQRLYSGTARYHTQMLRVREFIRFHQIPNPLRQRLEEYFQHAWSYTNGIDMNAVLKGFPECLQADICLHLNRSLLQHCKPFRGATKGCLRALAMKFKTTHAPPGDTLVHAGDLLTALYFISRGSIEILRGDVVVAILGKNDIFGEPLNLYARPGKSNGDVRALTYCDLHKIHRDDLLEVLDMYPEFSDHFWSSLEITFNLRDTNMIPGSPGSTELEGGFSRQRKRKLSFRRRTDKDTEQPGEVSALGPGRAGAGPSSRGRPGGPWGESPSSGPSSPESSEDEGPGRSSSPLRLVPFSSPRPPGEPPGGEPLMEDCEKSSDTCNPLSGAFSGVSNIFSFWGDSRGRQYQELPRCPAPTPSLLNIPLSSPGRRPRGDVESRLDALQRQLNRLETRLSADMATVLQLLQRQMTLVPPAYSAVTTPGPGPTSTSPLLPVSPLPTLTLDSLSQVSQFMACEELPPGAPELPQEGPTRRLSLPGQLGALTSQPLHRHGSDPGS
The target of series [9] is T1, Prostaglandin G/H synthase 2 (Homo sapiens, UniProt P35354).
T1 sequence (P35354 whole entry): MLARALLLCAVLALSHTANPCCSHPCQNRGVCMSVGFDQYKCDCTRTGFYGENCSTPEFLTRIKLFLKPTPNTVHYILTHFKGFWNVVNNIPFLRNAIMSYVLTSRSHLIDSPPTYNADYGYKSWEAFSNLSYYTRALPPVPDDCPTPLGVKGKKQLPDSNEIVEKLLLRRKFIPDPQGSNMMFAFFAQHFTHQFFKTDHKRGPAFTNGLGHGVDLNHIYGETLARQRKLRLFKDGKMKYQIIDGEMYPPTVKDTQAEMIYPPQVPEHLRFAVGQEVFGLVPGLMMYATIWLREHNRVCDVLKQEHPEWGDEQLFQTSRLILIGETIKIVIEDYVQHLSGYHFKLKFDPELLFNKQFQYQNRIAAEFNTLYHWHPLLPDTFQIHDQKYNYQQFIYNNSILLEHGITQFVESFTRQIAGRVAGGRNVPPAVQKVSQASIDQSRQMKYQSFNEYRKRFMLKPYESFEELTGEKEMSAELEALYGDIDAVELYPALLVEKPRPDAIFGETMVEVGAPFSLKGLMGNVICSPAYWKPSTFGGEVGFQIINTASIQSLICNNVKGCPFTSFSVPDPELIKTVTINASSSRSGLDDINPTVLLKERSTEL
Briefly: Inhibition of COX2 (unknown origin). In kind it is toxicity.

In the next series the test system is PDE. Briefly: Inhibition of PDE (unknown origin). The series is classed as toxicity, Homo sapiens.
A further series has as its target Insulin receptor (Homo sapiens, UniProt P06213). Briefly: Inhibition of INSR (unknown origin). The series is classed as toxicity.
Series [10] deals with GABA-A receptor; anion channel. Briefly: Inhibition of GABA (unknown origin). The series is classed as toxicity, Homo sapiens.
The target of series [11] is Glutamate [NMDA] receptor. Briefly: Inhibition of NMDA (unknown origin). In kind it is toxicity, Homo sapiens.
In series [12] the target is CaV-L (Voltage-gated L-type calcium channel) (Homo sapiens, UniProt O60840+Q01668+Q13698+Q13936). Briefly: Inhibition of CaV-L (unknown origin). The series is classed as toxicity.

Sequence of Insulin receptor (P06213 28-758 limits assumed): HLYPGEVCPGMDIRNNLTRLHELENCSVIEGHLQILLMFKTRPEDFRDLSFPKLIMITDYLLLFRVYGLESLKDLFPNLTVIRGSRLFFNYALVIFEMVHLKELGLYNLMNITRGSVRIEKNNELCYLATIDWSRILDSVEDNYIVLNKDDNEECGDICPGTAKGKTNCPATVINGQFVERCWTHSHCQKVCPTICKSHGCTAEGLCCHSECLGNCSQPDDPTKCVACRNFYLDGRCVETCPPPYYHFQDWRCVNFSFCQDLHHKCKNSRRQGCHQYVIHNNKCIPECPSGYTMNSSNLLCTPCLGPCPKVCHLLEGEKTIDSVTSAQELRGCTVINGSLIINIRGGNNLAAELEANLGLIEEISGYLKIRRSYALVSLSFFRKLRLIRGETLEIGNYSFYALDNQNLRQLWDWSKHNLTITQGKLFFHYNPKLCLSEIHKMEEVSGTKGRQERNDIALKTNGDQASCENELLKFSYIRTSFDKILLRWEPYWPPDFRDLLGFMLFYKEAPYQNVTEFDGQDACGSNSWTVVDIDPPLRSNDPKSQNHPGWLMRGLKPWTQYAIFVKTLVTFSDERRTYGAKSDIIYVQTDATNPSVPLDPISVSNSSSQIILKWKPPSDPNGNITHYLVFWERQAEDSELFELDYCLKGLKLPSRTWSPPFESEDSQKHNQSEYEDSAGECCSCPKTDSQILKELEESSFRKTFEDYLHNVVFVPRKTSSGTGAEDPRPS
Sequence of Insulin receptor (P06213 763-1382 limits assumed): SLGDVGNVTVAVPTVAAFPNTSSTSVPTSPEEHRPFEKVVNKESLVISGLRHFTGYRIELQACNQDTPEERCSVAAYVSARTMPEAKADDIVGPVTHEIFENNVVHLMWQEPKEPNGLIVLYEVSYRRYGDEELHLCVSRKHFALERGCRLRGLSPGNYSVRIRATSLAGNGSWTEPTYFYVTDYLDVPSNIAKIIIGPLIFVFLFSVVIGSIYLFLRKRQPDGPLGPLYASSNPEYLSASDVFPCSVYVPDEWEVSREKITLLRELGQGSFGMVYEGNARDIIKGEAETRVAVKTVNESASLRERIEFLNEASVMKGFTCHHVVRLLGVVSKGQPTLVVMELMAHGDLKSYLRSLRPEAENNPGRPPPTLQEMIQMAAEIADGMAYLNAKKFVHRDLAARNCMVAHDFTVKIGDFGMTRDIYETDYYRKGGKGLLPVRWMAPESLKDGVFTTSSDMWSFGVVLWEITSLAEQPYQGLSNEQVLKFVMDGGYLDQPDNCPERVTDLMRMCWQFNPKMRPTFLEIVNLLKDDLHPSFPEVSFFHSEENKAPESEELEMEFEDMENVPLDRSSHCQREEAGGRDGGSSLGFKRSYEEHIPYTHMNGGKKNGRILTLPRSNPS

In turn, `O=C(O)c1cc(-c2ccc(-c3ccccc3)cc2)[nH]c(=O)c1O` yielded a Kd in series [1] of 1.4 µM. The IC50 in series [2] was found to be 4.1 µM.
In [1], `O=C(O)c1cn(-c2ccc(N3CCNCC3)cc2)cc(O)c1=O` returned a Kd of 2 µM. In series [2], this molecule came in with an IC50 of 0.47 µM.
Taken in the same sequence, the figures for `N#CCc1ccc(-c2ccccc2-c2nc(C(=O)O)c(O)c(=O)[nH]2)cc1` were 0.54 µM and 2.8 µM.
In turn, `Cc1nc(C(=O)O)c(O)c(=O)[nH]1` gave a Kd in [1] of 44 µM. In [2], this molecule had a half-inhibitory concentration (IC50) greater than 100 µM.
Taken in the same sequence, the figures for `CN(C)C(=O)c1nc(-c2ccccc2)[nH]c(=O)c1O` were greater than 100 µM and greater than 100 µM.
Take `O=C(O)c1nc(-c2ccccc2)nc(O)c1O`: the dissociation constant Kd in [1] was 2.3 µM. This molecule also displayed an IC50 in [2] of 3.9 µM.
Taken in the same sequence, the figures for `COC(=O)c1nc(-c2ccccc2)[nH]c(=O)c1O` were 56 µM and greater than 100 µM.
The corresponding values for `O=C(O)c1nc(-c2ccc(Cl)cc2)nc(O)c1O` are 1.1 µM and 2.1 µM.
`N#Cc1cc(-c2ccc(C(=O)N3CCNCC3)cc2)ccc1-n1cc(O)c(=O)c(C(=O)O)c1` registered a log distribution coefficient (logD) in [3] of less than 0. For the same molecule, the Kd in series [1] turned out to be 1.1 µM. In addition, the IC50 in [2] was 0.27 µM; in [8] it was greater than 40 µM; in [9] it was greater than 100 µM; in the series with PDE, greater than 100 µM; against Insulin receptor, greater than 100 µM; in series [10], greater than 100 µM. Besides, the IC50 in [11] and in [12] was greater than 100 µM each time. The molecule further had a Kinetic_solubility in [4] greater than 200 µM. In addition, the CLH in [5] was determined as 7 µL/min/mg. Also, the hepatocyte CLint in [6] is 10 µL/min/1e6 cells. The Ratio in series [7] amounted to 1.1.
In series [3], `O=C(O)c1cn(-c2ccc(-c3ccc(C(=O)N4CCNCC4)cc3)cc2)cc(O)c1=O` showed a logD of less than 0. Moreover, binding in series [1] was characterised by a dissociation constant (Kd) of 0.67 µM. The IC50 in series [2] was 0.32 µM; in series [8], greater than 40 µM; in series [9], greater than 100 µM; in the series with PDE, greater than 100 µM; on Insulin receptor, greater than 100 µM; in [10] it was greater than 100 µM. Further, the IC50 in series [11] and in [12] was greater than 100 µM each time. In [4], this molecule had a Kinetic_solubility greater than 200 µM. Further, the CLH in [5] was less than 3 µL/min/mg. In [6], the hepatocyte CLint came to 11 µL/min/1e6 cells. In addition, the Ratio in series [7] was determined as 1.5.
`NC(=O)c1nc(-c2ccccc2)[nH]c(=O)c1O` had a Kd in [1] greater than 100 µM. Besides, in series [2], the IC50 was greater than 100 µM.
Turning to `O=C(O)c1nc(-c2cccc(Cl)c2)nc(O)c1O`, in series [1], the Kd was found to be 4.8 µM. 5.6 µM corresponded to half-maximal inhibition in [2] (IC50).
Taken in the same sequence, the figures for `CNC(=O)c1nc(-c2ccccc2)[nH]c(=O)c1O` were 74 µM and greater than 100 µM.
In series [1], `O=C(O)c1nc(-c2ccc(Br)cc2)nc(O)c1O` yielded a Kd of 1 µM. Also, the IC50 in series [2] is 2 µM.
In series [1], `O=C(O)c1nc(-c2ccc(N3CCNCC3)cc2)[nH]c(=O)c1O` came in with a Kd of 2.1 µM. In [2], inhibition was half-maximal at 1.2 µM (IC50).
For `O=C(O)c1nc(-c2ccc(-c3ccccc3)cc2)[nH]c(=O)c1O`, the Kd in [1] stood at 0.72 µM. In series [2], this molecule yielded a half-maximal inhibitory concentration (IC50) of 2.4 µM.
Taken in the same sequence, the figures for `O=C(O)c1nc(-c2ccc3ccccc3c2)[nH]c(=O)c1O` were 1.3 µM and 1.5 µM.
The corresponding values for `O=C(O)c1cn(-c2ccc(-c3ccccc3)cc2)cc(O)c1=O` are 0.79 µM and 0.66 µM.
Taken in the same sequence, the figures for `O=C(O)c1nc(C2CCCCC2)nc(O)c1O` were 2.2 µM and 2.8 µM.
As to `N#Cc1cc(N2CCNCC2)ccc1-n1cc(O)c(=O)c(C(=O)O)c1`, the dissociation constant Kd in [1] was found to be 1.2 µM. The midpoint of inhibition in [2], the IC50, lay at 0.47 µM.
In series [1], `O=C(O)c1[nH]c(-c2ccc(-c3ccccc3)cc2)cc(=O)c1O` came in with a Kd of 0.43 µM. For the same molecule, the IC50 in [2] was 1.1 µM.
`O=C(O)c1nc(-c2ccccc2Cl)[nH]c(=O)c1O` had a Kd in series [1] of 4 µM. This molecule gave a 50% inhibitory concentration (IC50) in series [2] of 3.8 µM.
The corresponding values for `O=C(O)c1nc(-c2cccc(-c3ccccc3)c2)[nH]c(=O)c1O` are 1.8 µM and 2 µM.
For the molecule `O=C(O)c1nc(-c2ccccc2-c2ccccc2)[nH]c(=O)c1O`, the affinity in series [1], expressed as Kd, was 4.3 µM. In series [2], this molecule gave a half-maximal inhibitory concentration (IC50) of 4.5 µM.

By Kd is commonly meant the constant that tells how readily two partners part at equilibrium. A high value points to lower affinity. By IC50 is commonly meant the concentration needed to halve the response being measured. As usually defined, the logD is the decadic logarithm of the distribution of all forms, ionised or not, between an organic phase and buffer at a given pH. A higher logD goes with a more lipophilic compound.
